Compounds with a hit are over-represented: about 1.2% of the library has one in this group of screens.
TNAP inh noacc = blocks human TNAP activity with no phosphate acceptor present; P05186; purified TNAP, CDP-star luminescence, 30 min; inhibition, % at 20 µM; 0.26% of 200,000 active;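 active means tissue-nonspecific alkaline phosphatase inhibition above about 50% at 20 µM in the single-dose screen, limit read from the data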
Target sequence (P05186 whole entry, looked up): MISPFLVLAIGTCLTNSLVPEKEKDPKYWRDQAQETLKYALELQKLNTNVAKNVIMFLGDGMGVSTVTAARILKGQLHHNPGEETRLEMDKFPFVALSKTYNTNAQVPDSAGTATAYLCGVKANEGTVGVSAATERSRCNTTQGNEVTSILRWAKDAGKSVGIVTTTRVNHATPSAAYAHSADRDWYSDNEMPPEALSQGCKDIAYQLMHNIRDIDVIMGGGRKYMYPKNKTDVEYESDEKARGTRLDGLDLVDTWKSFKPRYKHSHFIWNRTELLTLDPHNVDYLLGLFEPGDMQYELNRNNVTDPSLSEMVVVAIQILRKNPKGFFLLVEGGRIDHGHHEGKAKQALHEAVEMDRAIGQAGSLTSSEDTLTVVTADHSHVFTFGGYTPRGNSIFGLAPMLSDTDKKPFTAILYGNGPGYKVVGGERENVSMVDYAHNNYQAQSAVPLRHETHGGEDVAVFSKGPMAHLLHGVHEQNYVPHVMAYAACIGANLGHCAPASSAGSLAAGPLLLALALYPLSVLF
TNAP inh hiacc = inhibitors of human TNAP at high phosphate acceptor concentration. P05186. purified TNAP, CDP-star luminescence, 1 M DEA. inhibition, % at 20 µM. 0.03% of 200,000 active. AID 1135;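 active means over 50% inhibition of tissue-nonspecific alkaline phosphatase at 20 µM in the single-dose screen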
INS promoter inh = TRM-6 insulin promoter activity inhibition; TRM-6 cells, insulin promoter-eGFP reporter, imaging; reporter expression induced with tamoxifen; inhibition, % at 2 µM; 0.9% of 130,000 active;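 active means inhibition above the mean plus 3 SD, with well images judged a real hit on visual review, cut at about 60% in these data, passing the limit was not always enough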
TNAP act hi DEA = activators of human TNAP at high phosphate acceptor concentration. P05186. purified TNAP, CDP-star luminescence, 1 M DEA, 30 min; hits give high values; 0 = EDTA background, 1 = DMSO-only activity. AID 1136. 200,000 tested, under 10 active. activation factor at 20 µM;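 active means activation factor at least 2 at 20 µM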
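system = human TNAP | amount = enzyme diluted 1/800 final | reagent = 100 µM CDP-star substrate | signal = luminescent substrate turnover signal | dosing = one dose, 20 µM | benchmarks = EDTA negative control, DMSO positive control | measure = activation factor | timing = 30 min reaction, room temperature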
HMGR II inh = blocks class II HMG-CoA reductase of Enterococcus faecalis; purified E. faecalis HMGR, NADPH absorbance 340 nm kinetic; 0.41% of 190,000 active; inhibition, % at 10 µM;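 active means inhibition above a set limit, the median over all tested compounds plus 3 SD, cut at about 9.5% in these data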;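 further: enzyme runs in reverse so mevalonate oxidation gives rising NADPH absorbance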
Each line names hits and unclear results; the compound was inactive in the other large screens.

CC(=O)Oc1c(/C=C(\C#N)C(N)=O)[nH]c2ccccc12	none
CC(=O)Nc1ccc(N(C(=O)CNC(=O)c2cccs2)C(C(=O)NC(C)(C)C)c2ccccc2)cc1 (stereo unspecified)	none
Cc1cc2cccc(C)c2nc1SCC(=O)NNC(=O)c1ccco1	HMGR II inh 13.9
Cc1onc(-c2ccccc2)c1C(=O)Nc1ccc(S(=O)(=O)N2CCCC2)cc1	INS promoter inh 77.8
N#Cc1c(NC(=O)CSc2ncn[nH]2)sc2c1CCCCC2	none
CCn1c(SCC(=O)Nc2nc(C)c(C)s2)nnc1-c1cccnc1	none
Cc1ccc(NC(=O)C2CC(=O)n3c(nc4ccccc43)N2)cc1Cl (stereo unspecified)	INS promoter inh 73
Cn1c(-c2cnn(-c3ccccc3)c2-n2cccc2)n[nH]c1=S	none
Cc1snc(S(=O)(=O)/C(C#N)=N/Nc2ccc(C(F)(F)F)cc2)c1C#N	INS promoter inh 71.4
C/C(=N\NC(=O)CSCc1cccc(Br)c1)c1ccc([N+](=O)[O-])cc1	none
CCc1nc(Nc2ccc3c(c2)OCCO3)c2oc3ccccc3c2n1	INS promoter inh 86
O=C(COC(=O)c1cc(S(=O)(=O)N2CCCCC2)ccc1N1CCOCC1)NC1CCS(=O)(=O)C1 (stereo unspecified)	HMGR II inh 14 (no result: INS promoter inh)
Clc1ccc2c(N/N=C/c3ccc(Br)cc3)ccnc2c1	INS promoter inh 92
COc1ccccc1C(=O)N1CCN(Cc2cn[nH]c2-c2ccc(F)cc2F)CC1	TNAP inh noacc 86 (no result: INS promoter inh)
CCCCNC(=O)Nc1ccccc1C(=O)NCCC	none
Clc1ccc2c(N/N=C/c3cccnc3)ccnc2c1	INS promoter inh 93
CCOC(=O)C1CCCN(Cc2cn[nH]c2-c2ccc(F)cc2F)C1 (stereo unspecified)	none (no result: INS promoter inh)
Cc1ccc(NC(=O)CC(O)(C(F)(F)F)C(F)(F)F)cc1	INS promoter inh 76.9
COc1cc(/C=C2/CCC/C(=C\c3cc(O)c(OC)c(Cl)c3)C2=O)cc(Cl)c1O	TNAP inh noacc 51.8, TNAP inh hiacc 53.4
NC(=O)C1CC(=O)N(c2ccc(OCc3ccc(Cl)cc3)cc2)C1 (stereo unspecified)	none
Cc1ccc(S(=O)(=O)/C(C#N)=C/c2c(N3CCC(C(N)=O)CC3)nc3ccccn3c2=O)cc1	HMGR II inh 11.2
COc1ccc(N(CC(=O)Nc2nccs2)S(=O)(=O)c2c(C)[nH]c(=O)[nH]c2=O)cc1	INS promoter inh 78.6
Cc1nn2c(NCC(C)C)c3c(nc2c1-c1ccccc1)CCC3	none
O=C1c2ccccc2NC(c2ccc(Cl)cc2Cl)N1O (stereo unspecified)	HMGR II inh 15.2
COc1cc2c(cc1OC)C(C(=O)NCCN(C)C)C(c1cccs1)N(C)C2=O (stereo unspecified)	none (no result: INS promoter inh)
O=C1C=C(NNC(=O)c2cccnc2)CC(c2ccco2)C1 (stereo unspecified)	none
Clc1ccc(NNc2ccnc3cc(Cl)ccc23)cc1	HMGR II inh 15
CC(C)Oc1ccc(C(=O)Nc2ccc(C(F)(F)F)n(C)c2=O)cc1	none (no result: INS promoter inh)
N#CCC(=O)Nn1c(=S)[nH]c2ccccc2c1=O	none
c1ccc(Oc2cccc(OCCCCN3CCCC3)c2)cc1	none
CCOC(=O)c1nnn(-c2ccc(OC)cc2)c1N	HMGR II inh 15.5
Cc1ccccc1NC(=O)COC(=O)c1cc(=O)c2ccccc2o1	none
COc1ccc(CCNC(=O)CSc2ccccn2)cc1	none
CCOc1ccc(N2C(=O)CC(SCCN)C2=O)cc1 (stereo unspecified)	none
O=C(Cc1cccs1)NCc1cccc(F)c1	none (no result: INS promoter inh)
Cc1c(C(=O)NCc2cccnc2)oc2c1C(=O)CC(C)(C)C2	INS promoter inh 79.0
Cc1cc(C(F)F)n2nc(C(=O)Nc3ccc(S(=O)(=O)N4CCCCCC4)cc3)nc2n1	INS promoter inh 100.0 (no result: TNAP inh noacc, TNAP inh hiacc, TNAP act hi DEA)
CCOC(=O)N1N=C(c2ccccc2)CC1(O)C(C)(F)F (stereo unspecified)	INS promoter inh 73.7
COc1ccnc(Oc2ccc(Cl)cc2)c1C#N	none (no result: INS promoter inh)
CCc1nnc(NC(=O)C2CCCCN2S(=O)(=O)c2ccccc2)s1 (stereo unspecified)	none
COc1ccc(Sc2nc3ccccc3n3c(C(F)(F)F)nnc23)cc1	none
COC(=O)N1CCN(CCc2ccccc2)CC1	HMGR II inh 12.8 (no result: INS promoter inh)
COc1cc(/C=C2\CC/C(=C\c3cc(OC)c(O)c(OC)c3)C2=O)cc(OC)c1O	TNAP inh noacc 61.1, TNAP inh hiacc 57.3
COc1ccccc1-c1nnc2n1N=C(c1ccc(O)c(O)c1)CS2	TNAP inh noacc 66.7 (no result: INS promoter inh)
CN(C)c1ccc(NC(=O)COC(=O)c2cc(=O)c3ccccc3o2)cc1	INS promoter inh 67
COc1ccc(CCNC(=O)c2c(C)nc3ccccn23)cc1	none
C/C(=N\NC(=O)c1cccc(N/N=C(\C)c2cc(O)ccc2O)c1)c1cc(O)ccc1O	TNAP inh noacc 75.9 (no result: INS promoter inh)
CCCc1cc2c(cc1NC(=O)c1ccccc1C)OCO2	none (no result: INS promoter inh)
O=C(NCc1cccnc1)c1ccc(NC(=O)c2ccco2)cc1	INS promoter inh 79.0
Cn1nnnc1SCC(=O)c1ccc(Br)s1	none
CCC(=O)n1nc(-c2ccccc2)nc1N	none
CC12CC3(C)CC(C)(C1)CC(C(=O)NCC(=O)O)(C2)C3	none (no result: INS promoter inh)
CC(C)=CCc1c(O)ccc2c1OC(c1ccc(O)c(O)c1)CC2=O (stereo unspecified)	TNAP inh noacc 54 (no result: INS promoter inh)
CCN1/C(=C/C=C/c2oc3ccc4ccccc4c3[n+]2CC)Oc2ccc3ccccc3c21	TNAP act hi DEA 2 (no result: INS promoter inh)
O=C(Nc1ccn(Cc2ccc(Cl)cc2)n1)c1ccc2c(c1)OCO2	INS promoter inh 76.9
C/C(=N\NC(=O)c1ccc(F)cc1)c1cccc(NC(=O)c2ccco2)c1	none (no result: INS promoter inh)
O=C(CCCOc1ccc(Cl)cc1Cl)N/N=C/c1ccco1	INS promoter inh 79
CC1CCN(C(=O)CSc2nnc(Cc3cccn3C)n2-c2ccc(F)cc2)CC1	INS promoter inh 71
Cc1cc(C)nc(N2N=C(C(C)(C)C)CC2=O)n1	none
COc1ccc(-c2noc(CN(C)C(=O)Nc3ccccc3)n2)cc1	none (no result: INS promoter inh)
O=C(CN1C(=O)c2ccccc2C1=O)Nc1sc2c(c1C(=O)NCc1ccco1)CCCC2	INS promoter inh 92
CCOC(=O)C1(Cc2ccccc2Cl)CCN(C(=O)CN2CCOC2=O)CC1	none (no result: INS promoter inh)
CCOC(=O)CNC(=O)C1Cc2ccccc2CN1S(=O)(=O)c1cccs1 (stereo unspecified)	none (no result: INS promoter inh)
FC(F)(F)c1ccc(C2NCCc3sccc32)cc1 (stereo unspecified)	none (no result: INS promoter inh)
CC1CCCC(NC(=O)COC(=O)c2cc(S(=O)(=O)N3CCCCC3)ccc2N2CCOCC2)C1C (stereo unspecified)	none
CCn1c(COc2cccc3cccnc23)nnc1SC(F)F	none (no result: INS promoter inh)
COc1cc2[nH]c(=O)n(CCCCCC(=O)NCCc3c[nH]c4ccccc34)c(=O)c2cc1OC	INS promoter inh 67
Cc1cc(C)cc(OCC(=O)N/N=C/c2ccco2)c1	none (no result: INS promoter inh)
O=c1[nH][nH]c(-c2ccccc2O)c1C(C[N+](=O)[O-])c1ccc(Cl)cc1Cl (stereo unspecified)	TNAP inh noacc 70.3
N#Cc1ccc2c(c1)nc1ccccn12	INS promoter inh 79
O=C(c1cc([N+](=O)[O-])ccc1Cl)N1CCN(c2ccccn2)CC1	HMGR II inh 11.1
Cc1ccc(C2C=NN(c3ccccc3)C2=O)cc1 (stereo unspecified)	HMGR II inh 10.4 (no result: INS promoter inh)
O=C(CCCN1C(=O)/C(=C\c2cccs2)SC1=S)Nc1ccccn1	HMGR II inh 14 (no result: INS promoter inh)
Cc1ccccc1/C=N/Nc1ccnc2cc(Cl)ccc12	INS promoter inh 80

Screening data: PubChem BioAssay, several laboratories
